In ChEMBL document CHEMBL1122890, “Resolved monophenolic 2-aminotetralins and 1,2,3,4,4a,5,6,10b-octahydrobenzo[f]quinolines: structural and stereochemical considerations for centrally acting pre- and postsynaptic dopamine-receptor agonists” (1985):
Calls of active or inactive are those of the source. No cut-off for these calls is given here.

Tests used:
[1] = species: Rattus norvegicus; test: Evaluated for dopa accumulation (biochemical activity) in rat striatum; type: functional
In short: (§1)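 Male Sprague-Dawley rats, 200-300 g. Compound dissolved in saline (sometimes with a little glacial acetic acid or warming), neutral pH, given sc at 50 μmol/kg. Dopa in limbic forebrain and striatum was measured by HPLC with electrochemical detection and expressed as percent of controls.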

[2] = species: Rattus norvegicus; test: Evaluated for dopa accumulation (biochemical activity) in rat limbic system; type: functional; in short: as §1
[3] = test system: Rattus norvegicus; test: Evaluated for the dose giving a half-maximal decrease of dopa formation in the rat brain, at a dose of 13000 (nmol/kg); type: functional
In short: (§2)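 Male Sprague-Dawley rats (200-300 g) received sc doses in saline, neutral pH. Dopa was measured in each brain area by HPLC with electrochemical detection. A separate dose-response curve was built per substance and brain area from four to six dose levels (n = 3-5). The dose giving half-maximal decrease of Dopa formation was estimated from that curve. Student's t-test was used, p ≤ 0.05.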

[4] = test system: Rattus norvegicus; test: Evaluated for the dose giving a half-maximal decrease of dopa formation in the rat brain, at a dose of 39000 (nmol/kg); type: functional; in short: as §2
[5] = test system: Rattus norvegicus; test: Evaluated for the dose giving a half-maximal decrease of dopa formation in the rat brain, at a dose of 1300 (nmol/kg); type: functional; in short: as §2
[6] = test system: Rattus norvegicus; test: Evaluated for the dose giving a half-maximal decrease of dopa formation in the rat brain, at a dose of 3100 (nmol/kg); type: functional; in short: as §2
[7] = test system: Rattus norvegicus; test: Evaluated for the dose giving a half-maximal decrease of dopa formation in the rat brain, at a dose of 213000 (nmol/kg); type: functional; in short: as §2
[8] = test system: Rattus norvegicus; test: Evaluated for dopa accumulation (biochemical activity) in rat limbic system; Inactive at 50 umol/kg; type: functional, organism-based; in short: as §1
[9] = test system: Rattus norvegicus; test: Evaluated for dopa accumulation (biochemical activity) in rat striatum; Inactive at 50 umol/kg; type: functional, organism-based; in short: as §1
[10] = test system: Rattus norvegicus; test: Evaluated for the dose giving a half-maximal decrease of dopa formation in the rat brain, at a dose of 50000 (nmol/kg); type: functional; in short: as §2
[11] = test system: Rattus norvegicus; test: Evaluated for the dose giving a half-maximal decrease of dopa formation in the rat brain, at a dose of 31000 (nmol/kg); type: functional; in short: as §2
[12] = test system: Rattus norvegicus; test: Evaluated for the dose giving a half-maximal decrease of dopa formation in the rat brain, at a dose of 310 (nmol/kg); type: functional; in short: as §2

Structure (SMILES) | ED50 [1] | ED50 [2] | other results
CCCN(CCC)[C@H]1CCc2ccc(O)cc2C1 | 2.4 µmol/kg | 1.9 µmol/kg | –
CN1CCc2cccc3c2[C@H]1Cc1ccc(O)c(O)c1-3 [APOMORPHINE] | 0.22 µmol/kg | 0.19 µmol/kg | –
CCCN1CCC[C@H](c2cccc(O)c2)C1.Cl | 1.3 µmol/kg | 1 µmol/kg | Accumulation counts [3]: 78
CCCN(CCC)[C@@H]1CCc2c(O)cccc2C1.Cl | 0.65 µmol/kg | 0.41 µmol/kg | Accumulation counts [4]: <43
CCCN1CCC[C@H]2c3cccc(O)c3CC[C@@H]21 | 0.014 µmol/kg | 0.014 µmol/kg | Accumulation counts [5]: <62 Counts; Accumulation counts [6]: <78 Counts
CCCN1CCC[C@@H](c2cccc(O)c2)C1.Cl [PRECLAMOL HYDROCHLORIDE] | 1.7 µmol/kg | 0.8 µmol/kg | Accumulation counts [7]: 12
CCCN1CCC[C@H]2c3cccc(O)c3CC[C@H]21 | – | – | ED50 [8]: inactive; ED50 [9]: inactive
CCCN(CCC)[C@@H]1CCc2ccc(O)cc2C1 | 0.011 µmol/kg | 0.0095 µmol/kg | –
CCCN1CCC[C@@H]2c3cccc(O)c3CC[C@H]21 | 0.41 µmol/kg | 0.32 µmol/kg | Accumulation counts [10]: 31; ED50 [8]: inactive; Accumulation counts [11]: <138 Counts; ED50 [9]: inactive; Accumulation counts [6]: <59 Counts
Br.CCCCN1CCCC2c3cc(O)ccc3CC[C@H]21 (some centres undefined) | – | – | Accumulation counts [10]: <75; ED50 [8]: inactive; ED50 [9]: inactive
CCCN(CCC)[C@H]1CCc2c(O)cccc2C1.Cl | 0.0037 µmol/kg | 0.0037 µmol/kg | Accumulation counts [12]: <155 Counts
